In ChEMBL document CHEMBL1146219, “Synthesis and evaluation of novel radioiodinated benzamides for malignant melanoma” (J Med Chem, 2007):

Tests used:
Settings in all cases: in vivo
Kidney [1] = experiment: Biodistribution in kidney of B16F0 tumor bearing C57BL/6J mouse at 0.37-0.74 MBq, iv after 24 hrs in presence of haloperidol; type: ADME, organism-based
In short: (§1)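 Haloperidol blocking in B16F0-bearing C57BL/6J mice: 1 mg/kg haloperidol was given iv 5 min before the iv [¹²³I]benzamide (0.37-0.74 MBq). Groups of n = 5 were killed at 1 or 24 h. Tissues were weighed and γ-counted as in the biodistribution study and compared with untreated controls by one-way ANOVA, with p < 0.01 taken as significant.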

[2] = Biodistribution in melanoma of B16F0 tumor bearing C57BL/6J mouse at 0.37-0.74 MBq, iv after 24 hrs; type: ADME, organism-based, B16-F0
In short: (§2)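 Female C57BL/6J mice (15-18 g) were given B16F0 cells subcutaneously in the left flank (0.1 mL of 3 × 10⁶ viable cells/mL in Ca²⁺/Mg²⁺-free PBS) at 6-7 weeks and used after ten days. [¹²³I]benzamide (0.37-0.74 MBq, 100 µL, saline) was injected via the tail vein. Groups of n = 5 were killed by CO₂ and cervical dislocation. Organs were weighed and γ-counted, and the carcass was counted too.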

Liver [3] = experiment: Biodistribution in liver of B16F0 tumor bearing C57BL/6J mouse at 0.37-0.74 MBq, iv after 1 hr; type: ADME, organism-based; in short: as §2
Heart [4] = experiment: (§3) Biodistribution in heart of B16F0 tumor bearing C57BL/6J mouse at 0.37-0.74 MBq, iv after 6 hrs; type: ADME, organism-based; in short: as §2
Liver [5] = experiment: Biodistribution in liver of B16F0 tumor bearing C57BL/6J mouse at 0.37-0.74 MBq, iv after 24 hrs in presence of haloperidol; type: ADME, organism-based; in short: as §1
Brain [6] = experiment: Biodistribution in brain of B16F0 tumor bearing C57BL/6J mouse at 0.37-0.74 MBq, iv after 24 hrs in presence of haloperidol; type: ADME, organism-based
Heart [7] = experiment: as §3; type: ADME, organism-based; in short: as §2; remark: listed apart in the source
Lung = experiment: Biodistribution in lung of B16F0 tumor bearing C57BL/6J mouse at 0.37-0.74 MBq, iv after 1 hr; type: ADME, organism-based; in short: as §2
Liver [8] = experiment: Biodistribution in liver of B16F0 tumor bearing C57BL/6J mouse at 0.37-0.74 MBq, iv after 1 hr in presence of haloperidol; type: ADME, organism-based; in short: as §1
Heart [9] = experiment: Biodistribution in heart of B16F0 tumor bearing C57BL/6J mouse at 0.37-0.74 MBq, iv after 24 hrs; type: ADME, organism-based; in short: as §2
Heart [10] = experiment: Biodistribution in heart of B16F0 tumor bearing C57BL/6J mouse at 0.37-0.74 MBq, iv after 48 hrs; type: ADME, organism-based; in short: as §2
Kidney [11] = experiment: Biodistribution in kidney of B16F0 tumor bearing C57BL/6J mouse at 0.37-0.74 MBq, iv after 24 hrs; type: ADME, organism-based; in short: as §2
Blood [12] = experiment: Biodistribution in blood of B16F0 tumor bearing C57BL/6J mouse at 0.37-0.74 MBq, iv after 1 hr; type: ADME, organism-based; in short: as §2
Blood [13] = experiment: Biodistribution in blood of B16F0 tumor bearing C57BL/6J mouse at 0.37-0.74 MBq, iv after 72 hrs; type: ADME, organism-based; in short: as §2
Brain [14] = experiment: Biodistribution in brain of B16F0 tumor bearing C57BL/6J mouse at 0.37-0.74 MBq, iv after 72 hrs; type: ADME, organism-based; in short: as §2
[15] = Biodistribution in melanoma of B16F0 tumor bearing C57BL/6J mouse at 0.37-0.74 MBq, iv after 3 hrs; type: ADME, organism-based, B16-F0; in short: as §2
Heart [16] = experiment: Biodistribution in heart of B16F0 tumor bearing C57BL/6J mouse at 0.37-0.74 MBq, iv after 1 hr; type: ADME, organism-based; in short: as §2
Kidney [17] = experiment: Biodistribution in kidney of B16F0 tumor bearing C57BL/6J mouse at 0.37-0.74 MBq, iv after 72 hrs; type: ADME, organism-based; in short: as §2
Brain [18] = experiment: Biodistribution in brain of B16F0 tumor bearing C57BL/6J mouse at 0.37-0.74 MBq, iv after 3 hrs; type: ADME, organism-based; in short: as §2
Kidney [19] = experiment: Biodistribution in kidney of B16F0 tumor bearing C57BL/6J mouse at 0.37-0.74 MBq, iv after 6 hrs; type: ADME, organism-based; in short: as §2
[20] = Biodistribution in melanoma of B16F0 tumor bearing C57BL/6J mouse at 0.37-0.74 MBq, iv after 72 hrs; type: ADME, organism-based, B16-F0
In short: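 Female C57BL/6J mice (15-18 g) carrying s.c. B16F0 flank tumors (0.1 mL of 3 × 10⁶ viable cells per mL in Ca²⁺/Mg²⁺-free PBS, inoculated at 6-7 weeks, used 10 days later). [¹²³I]tracer 0.37-0.74 MBq in saline, 100 µL, tail-vein i.v. Groups of n = 5 killed at 1-72 h. Organs weighed and γ-counted, carcass activity also counted, values as %ID/g.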

Kidney [21] = experiment: Biodistribution in kidney of B16F0 tumor bearing C57BL/6J mouse at 0.37-0.74 MBq, iv after 3 hrs; type: ADME, organism-based; in short: as §2

- Drug uptake (Kidney [1]): 0.03 % ID/g
- Drug uptake [2]: 6.1 % ID/g
- Drug uptake (Liver [3]): 16.8 % ID/g
- Drug uptake (Heart [4]): 0.75 % ID/g
- Drug uptake (Liver [5]): 0.3 % ID/g
- Drug uptake (Brain [6]): 0.002 % ID/g
- Drug uptake (Heart [7]): 0.54 % ID/g
- Drug uptake (Lung): 1.9 % ID/g
- Drug uptake (Liver [8]): 15.6 % ID/g
- Drug uptake (Heart [9]): 0.12 % ID/g
- Drug uptake (Heart [10]): 0.13 % ID/g
- Drug uptake (Kidney [11]): 0.12 % ID/g
- Drug uptake (Blood [12]): 1.2 % ID/g
- Drug uptake (Blood [13]): 0.05 % ID/g
- Drug uptake (Brain [14]): 0.01 % ID/g
- Drug uptake [15]: 9.7 % ID/g
- Drug uptake (Heart [16]): 0.98 % ID/g
- Drug uptake (Kidney [17]): 0.1 % ID/g
- Drug uptake (Brain [18]): 0.04 % ID/g
- Drug uptake (Kidney [19]): 1.2 % ID/g
- Drug uptake [20]: 2.2 % ID/g
- Drug uptake (Kidney [21]): 3.9 % ID/g
SMILES: CCCCN(C)CCCCNC(=O)c1cc([123I])c(NC(C)=O)cc1OC
